Screens deposited in PubChem by several laboratories.
Runt-CBFb FRET: inhibitors of RUNX1 Runt–CBFb binding, primary screen, biochemical, FRET, Cerulean-Runt, Venus-CBFb, uHTS | inhibition, % at 20 µM | Runt-related transcription factor 1 (Homo sapiens) + Core-binding factor subunit beta … | Cerulean-Runt/Venus-CBFb FRET ratio 530/480, 1 h | AID 1496, 2009 | 220,000 compounds, 0.46% hits;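 active = inhibition over about 50% at 20 µM in the single-dose screen, limit read from the data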;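 also: 0% = DMSO wells and 100% = excess unlabeled CBFb competitor control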
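Doses: 20 µM compound in 1% DMSO | Material: Cerulean-labeled Runt domain protein | Amount: Each fluorescent fusion protein 100 nM | Schedule: Two 1 h room-temperature incubations shielded from light | Measured by: FRET fluorescence | Evaluation: Loss of energy transfer signal | Controls: Unlabeled CBFb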
Runt-SMMHC FRET: inhibitors of RUNX1 Runt–CBFb-SMMHC binding, primary screen, biochemical, FRET, Cerulean-Runt, Venus-CBFb-SMMHC, uHTS; Cerulean-Runt/Venus-CBFb-SMMHC FRET ratio 530/480, 1 h; inhibition, % at 20 µM; 220,000 compounds, 0.74% hits; AID 1434, 2008;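 active = mean inhibition across duplicate retests at 20 µM reaching about 50%, limit read from the data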;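 also: 0% = DMSO wells and 100% = wells with excess untagged CBFb-SMMHC; inhibitors lower the FRET ratio by blocking Runt binding to CBFb-SMMHC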
MEX-5 binding: MEX-5 zinc finger RNA-binding disruptors – biochemical, C. elegans, fluorescence polarization, MLPCN library, primary screen | MEX-5/FITC-TCR2 RNA binding; hits give low values | Zinc finger protein mex-5 (Caenorhabditis elegans), Q9XUB2 | activity score (negative = inhibition of binding), % at 10 µM | 300,000 compounds, 0.38% hits;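 active = inhibition past about -25% in most replicates, and total fluorescence under double the plate's negative control median, limit read from the data; inconclusive = replicates evenly split on the limit, or fluorescence at least double controls; inactive = too little inhibition in most replicates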;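 also: 0% = DMSO and -100% = 5 µM competing unlabeled TCR2 RNA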
KLK7 zymogen act: proKLK7 zymogen activators, primary screen, biochemical, fluorescence intensity; 370,000 compounds, 0.9% hits; Kallikrein-7 (Homo sapiens), P49862; AID 652039, 2013; purified proKLK7, EDANS-DABCYL substrate fluorescence; 100% is mature enzyme control, 0% vehicle; activation, % at 7 µM;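 active = activation above the mean of all tested compounds plus 3 SD, computed per campaign excluding outliers beyond control limits, cut at about 13% in these data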
Target sequence (P49862 whole entry, looked up): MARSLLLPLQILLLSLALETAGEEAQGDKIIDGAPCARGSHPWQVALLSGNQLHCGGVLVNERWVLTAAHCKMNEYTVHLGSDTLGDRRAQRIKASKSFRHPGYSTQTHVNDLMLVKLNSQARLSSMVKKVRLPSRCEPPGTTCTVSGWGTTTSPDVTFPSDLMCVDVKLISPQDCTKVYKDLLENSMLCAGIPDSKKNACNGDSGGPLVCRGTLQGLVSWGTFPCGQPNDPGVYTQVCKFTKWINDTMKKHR
RanGTP-Impb inh: inhibitors of RanGTP-importin-beta interaction, primary screen, biochemical, FRET, CFP-Ran, YFP-importin-beta, homogeneous; Ran GTPase (GTP-bound) - importin-beta complex; cell-free CFP-Ran/YFP-importin-beta FRET ratio; inhibition, % (no concentration beside the values); 300,000 compounds, 1.1% hits; AID 2216, 2009;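 active = more than half of the replicate wells show a fall in the fluorescence ratio signal beyond about 16%, limit read from the data, passing the limit was not always enough; inconclusive = exactly half of the replicate wells pass the set limit; inactive = fewer than half of replicates pass the limit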;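 also: 0% = DMSO wells and 100% = Ran loaded with GDP instead of GTP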
KLK7 act conf: proKLK7 zymogen activators, confirmation, biochemical, fluorescence intensity, triplicate; shares compounds with KLK7 zymogen act; purified proKLK7, EDANS-DABCYL substrate fluorescence; scaled: vehicle 0, mature enzyme 100; activation, % at 7 µM; 3,200 compounds, 68% hits; AID 686949, 2013;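 active = activation, as change over the incubation, above the mean of all tested compounds plus 3 SD, cut at about 13% in these data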
EDANS-DABCYL int: EDANS-DABCYL substrate optical interference, artefact control for kallikrein-7 zymogen activator project, biochemical, fluorescence intensity, high throughput | no enzyme, 4 h; solvent 0%, active enzyme control 100% | AID 686952, 2013 | activation, % at 7 µM | shares compounds with KLK7 zymogen act | 3,200 compounds, 80% hits;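 active = activation above the all-compound mean plus 3 SD, ignoring values outside control-based bounds, cut at about 4.8% in these data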;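 also: value is the 4 h activation minus the activation read at time zero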
K7 EDANS ctr: optically interferes with EDANS-DABCYL fluorescence, kallikrein-7 activator counter-screen; shares compounds with KLK7 zymogen act; EDANS-DABCYL peptide fluorescence interference, no enzyme; AID 720493; 250 compounds, 20% hits; EC50, µM;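 active = compounds that raise the fluorescence signal in this interference counterscreen, with EC50 at or below 10 µM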;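 also: intact quenched peptide substrate alone read at 355 nm excitation and 520 nm emission; signal is fluorescence gain from T0 to T4 after four hours at room temperature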
An asterisk follows results filed as active; i = inactive; ? = inconclusive; nt = not tested or not shown. Sampled rows, rich in hits. Any-hit rate of the full collection: about 2.1%.

SMILES | Runt-CBFb FRET | Runt-SMMHC FRET | MEX-5 binding | KLK7 zymogen act | RanGTP-Impb inh | KLK7 act conf | EDANS-DABCYL int | others
CN(C)CCCNC(=O)C[C@H]1C[C@H](C(=O)N2CCCCC2)[C@@]2(CCc3ccccc3)c3[nH]c4cc(-c5ccco5)ccc4c3CCN2C1=O | nt | nt | nt | 46* | nt | 41* | 52*
CCN(CC)C(=O)COC(=O)c1cc(-c2ccco2)nc2ccccc12 | -1 | -22 | 1 | 74* | -4 | 20* | 17* | K7 EDANS ctr=i
Cc1sc(-c2ccccn2)nc1OC(=O)c1ccc(F)cc1F | -5 | -15 | -14 | 14* | -3 | 23* | 23*
O=C(Nc1ccccc1)c1cc(C2CCCCN2S(=O)(=O)Cc2cccc(C(F)(F)F)c2)on1 (centres undefined) | nt | nt | nt | 1 | nt | nt | nt
Cc1nn(-c2ccccc2)c2c1C(c1ccncc1)C(C#N)=C(N)O2 (centres undefined) | 0 | -3 | 1 | 0 | -1 | nt | nt
Cc1cc2nc(-c3ccc(SCc4ccccn4)nc3)[nH]c2cc1C | 5 | 1 | -2 | 127* | -4 | 25* | 16* | K7 EDANS ctr=i
Cc1ccc(-c2nc(C=Nc3ccccc3)c(O)o2)cc1 | 3 | 8 | -10 | 0 | -2 | nt | nt
COc1ccc(-c2ccnc3nc(/N=C/N(C)C)nn23)cc1 | 0 | 0 | 2 | 44* | 4 | 66* | 63*
N#Cc1c(N)sc(=S)c2c1CCN(Cc1ccccc1)C2 | 25 | 31 | nt | nt | nt | nt | nt
O=[N+]([O-])c1ccccc1/C=N\Nc1nccs1 | nt | nt | -4 | 0 | -1 | nt | nt
CCC1(C)NC(=O)N(CC(=O)Nc2cc(C)on2)C1=O (centres undefined) | nt | nt | nt | 0 | nt | nt | nt
CCCCc1cc(=O)oc2cc(C)cc(OC(C)C(=O)O)c12 (centres undefined) | 3 | 0 | 3 | 20* | 8 | 31* | 33*
CN1OC[C@@H]2CN(C(=O)C(C)(C)C)[C@H](c3ccc(-c4cc5ccccc5o4)cc3)C[C@@H]21 | nt | nt | nt | 0 | nt | nt | nt
Cc1cccc(N2CCN(C(=O)CCC(=O)N3Cc4ccccc4Oc4ncccc43)CC2)c1C | nt | nt | 0 | 1 | 2 | nt | nt
COc1ccc(C(CNC(=O)c2ccc(OCc3csc(C)n3)cc2)N2CCCC2)cc1 (centres undefined) | nt | nt | nt | 0 | nt | nt | nt
CCOC(=O)c1ccccc1NC1CC(=O)N(c2ccccc2C)C1=O (centres undefined) | -1 | 1 | 0 | 193* | -2 | 169* | 161*
COc1cccc2c(=S)c(CCC(C)=O)c(C)[nH]c12 | 19 | 46 | -1 | 21* | 4 | 22* | 24*
Cc1cccn2c(=O)c3cc(C(=O)N4CCN(C(=O)c5ccco5)CC4)n(C)c3nc12 | 4 | 19 | -2 | 20* | -2 | 23* | 35*
Oc1ccccc1-c1cnc2cccnn12 | nt | nt | nt | 8 | nt | nt | nt
Cc1ccccc1OCC(=O)N(Cc1ccco1)c1c(N)n(Cc2ccccc2)c(=O)[nH]c1=O | nt | nt | nt | 0 | nt | nt | nt
CC(=O)Nc1ccc(S(=O)(=O)NCCc2cn3nc(C)c(C)nc3n2)cc1 | nt | nt | -3 | 16* | 5 | 62* | 55*
COc1cc(/C=C/C(=O)N2C(=O)c3cccc(N)c3C2=O)cc(OC)c1OC | -26 | 33 | -6 | 21* | ? | 307* | 297*
